# Experimental data published in ChEMBL document CHEMBL1149811, “Synthesis of novel 4,6-disubstituted quinazoline derivatives, their anti-inflammatory and anti-cancer activity (cytotoxic) against U937 leukemia cell lines” (Eur J Med Chem, 2008).
# How the values were obtained:
# U-937 = test: Cytotoxicity against human U937 cells after 2 days by MTT assay; assay type: functional, cell-based; conditions: U-937, 48 h
# Procedure, shortened: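 U937 human histocytic lymphoma cells grown in RPMI-1640 with 10% FBS at 37 °C under CO2. Seeded at 2 × 10^4 cells/well and compounds added after 24 h. Viability read after two days by MTT (4 h at 37 °C, formazan dissolved in DMSO, absorbance 570 nm). Percent inhibition versus untreated control; IC50 (50% cell-number decrease) by linear regression; mean ± SE of four observations.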
# Rattus norvegicus [1] = test: Antiinflammatory activity in Wistar rat assessed as inhibition of carrageenan-induced paw edema at 100 mg/kg, po; assay type: functional
# Procedure, shortened: (§1)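 Male Wistar rats, fasted overnight, three per group. Given orally as 1% gum acacia suspension (test 100 mg/kg, indomethacin 10 mg/kg; controls vehicle). One hour later, 0.1 ml of 1% carrageenan injected sub-plantar into left hind paw. Paw volume measured by digital plethysmometer before carrageenan and at 3 h. Percent inhibition per rat versus mean control paw volume, reported as mean ± SE.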
# Rattus norvegicus [2] = test: Antiinflammatory activity in Wistar rat assessed as inhibition of carrageenan-induced paw edema at 10 mg/kg, po; assay type: functional; procedure, shortened: as §1
SMILES,IC50 (U-937) [µg/mL],inhibition in vivo at 100 mg/kg (Rattus norvegicus [1]) [%],inhibition in vivo at 10 mg/kg (Rattus norvegicus [2]) [%]
O=C(O)[C@H](Cc1c[nH]c2ccccc12)Nc1nc(-c2ccccc2)nc2ccc(I)cc12,46.1,0,–
O=C(O)[C@H](Cc1c[nH]c2ccccc12)Nc1nc(-c2ccccc2)nc2ccccc12,74.8,1.8,–
O=C(O)CNc1nc(-c2ccccc2)nc2ccccc12,–,0,–
O=C(O)CNc1nc(-c2ccccc2)nc2ccc(Br)cc12,–,0,–
O=C(O)CNc1nc(-c2ccccc2)nc2ccc(I)cc12,–,0,–
C[C@H](Nc1nc(-c2ccccc2)nc2ccc(I)cc12)C(=O)O,–,6.5,–
O=C(O)[C@H](Cc1ccccc1)Nc1nc(-c2ccccc2)nc2ccc(Br)cc12,50.4,0,–
CC[C@H](C)[C@H](Nc1nc(-c2ccccc2)nc2ccccc12)C(=O)O,121,4.1,–
CC[C@H](C)[C@H](Nc1nc(-c2ccccc2)nc2ccc(Br)cc12)C(=O)O,32,0,–
CC[C@H](C)[C@H](Nc1nc(-c2ccccc2)nc2ccc(I)cc12)C(=O)O,52.4,0,–
O=C(O)[C@H](Cc1ccccc1)Nc1nc(-c2ccccc2)nc2ccccc12,–,0,–
O=C(O)[C@H](Cc1c[nH]c2ccccc12)Nc1nc(-c2ccccc2)nc2ccc(Br)cc12,37.9,0,–
C[C@H](Nc1nc(-c2ccccc2)nc2ccccc12)C(=O)O,–,9.3,–
C[C@H](Nc1nc(-c2ccccc2)nc2ccc(Br)cc12)C(=O)O,104,0,–
O=C(O)[C@H](Cc1ccccc1)Nc1nc(-c2ccccc2)nc2ccc(I)cc12,16.1,3.7,–
COc1cc([C@@H]2c3cc4c(cc3[C@@H](O[C@@H]3O[C@@H]5CO[C@@H](C)O[C@H]5[C@H](O)[C@H]3O)[C@H]3COC(=O)[C@H]23)OCO4)cc(OC)c1O [ETOPOSIDE],10.6,–,–
COc1ccc2c(c1)c(CC(=O)O)c(C)n2C(=O)c1ccc(Cl)cc1 [INDOMETHACIN],–,–,48
